Legend:
[1] = biological target: Histone deacetylase 3 (Homo sapiens, UniProt O15379); experiment: Inhibition of HDAC3 (unknown origin) assessed as inhibition of fluorogenic peptide deacetylation
[2] = biological target: T1, Protein deacetylase HDAC6 (Homo sapiens, UniProt Q9UBN7); experiment: Inhibition of HDAC6 (unknown origin) assessed as inhibition of fluorogenic peptide deacetylation
T1 sequence (Q9UBN7 whole entry): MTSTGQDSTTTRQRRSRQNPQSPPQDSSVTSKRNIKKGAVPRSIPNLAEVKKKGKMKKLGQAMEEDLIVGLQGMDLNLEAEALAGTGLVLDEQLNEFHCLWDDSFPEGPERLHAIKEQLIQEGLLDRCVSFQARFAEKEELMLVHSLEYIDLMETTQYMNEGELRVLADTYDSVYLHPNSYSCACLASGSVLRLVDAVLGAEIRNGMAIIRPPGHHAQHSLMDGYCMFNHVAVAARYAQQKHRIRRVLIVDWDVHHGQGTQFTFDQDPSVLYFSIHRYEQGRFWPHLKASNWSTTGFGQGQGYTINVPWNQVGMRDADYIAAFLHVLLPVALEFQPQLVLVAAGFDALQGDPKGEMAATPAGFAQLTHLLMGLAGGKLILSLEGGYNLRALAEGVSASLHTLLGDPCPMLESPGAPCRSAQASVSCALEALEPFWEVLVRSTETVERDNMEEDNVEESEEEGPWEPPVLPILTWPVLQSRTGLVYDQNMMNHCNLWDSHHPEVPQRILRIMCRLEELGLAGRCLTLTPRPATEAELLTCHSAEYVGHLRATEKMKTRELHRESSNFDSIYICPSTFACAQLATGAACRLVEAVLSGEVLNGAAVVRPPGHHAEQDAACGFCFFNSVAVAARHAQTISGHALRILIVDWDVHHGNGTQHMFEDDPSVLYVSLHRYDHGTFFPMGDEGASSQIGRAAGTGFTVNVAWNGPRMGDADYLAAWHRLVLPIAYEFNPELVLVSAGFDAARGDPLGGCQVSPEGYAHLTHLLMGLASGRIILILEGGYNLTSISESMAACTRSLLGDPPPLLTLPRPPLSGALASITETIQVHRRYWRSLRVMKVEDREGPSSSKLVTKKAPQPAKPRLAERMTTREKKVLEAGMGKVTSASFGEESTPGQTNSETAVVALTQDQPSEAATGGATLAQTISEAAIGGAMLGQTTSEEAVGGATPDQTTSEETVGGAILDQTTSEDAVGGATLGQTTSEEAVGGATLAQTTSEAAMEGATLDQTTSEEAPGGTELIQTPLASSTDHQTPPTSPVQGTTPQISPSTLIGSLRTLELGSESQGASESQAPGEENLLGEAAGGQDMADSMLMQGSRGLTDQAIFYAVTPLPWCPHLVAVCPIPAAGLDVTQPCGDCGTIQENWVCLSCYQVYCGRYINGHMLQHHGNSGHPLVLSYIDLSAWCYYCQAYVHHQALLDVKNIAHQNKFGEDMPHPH

[3] = biological target: Histone deacetylase 2 (Homo sapiens, UniProt Q92769); experiment: Inhibition of HDAC2 (unknown origin) assessed as inhibition of fluorogenic peptide deacetylation
[4] = biological target: Histone deacetylase 1 (Homo sapiens, UniProt Q13547); experiment: Inhibition of HDAC1 (unknown origin) assessed as inhibition of fluorogenic peptide deacetylation
[5] = biological target: T2, Androgen receptor (Homo sapiens, UniProt P10275); experiment: Displacement of [3H]mibolerone from androgen receptor (unknown origin) in membranes after 24 hrs by HAP adsorption assay
T2 sequence (P10275 whole entry): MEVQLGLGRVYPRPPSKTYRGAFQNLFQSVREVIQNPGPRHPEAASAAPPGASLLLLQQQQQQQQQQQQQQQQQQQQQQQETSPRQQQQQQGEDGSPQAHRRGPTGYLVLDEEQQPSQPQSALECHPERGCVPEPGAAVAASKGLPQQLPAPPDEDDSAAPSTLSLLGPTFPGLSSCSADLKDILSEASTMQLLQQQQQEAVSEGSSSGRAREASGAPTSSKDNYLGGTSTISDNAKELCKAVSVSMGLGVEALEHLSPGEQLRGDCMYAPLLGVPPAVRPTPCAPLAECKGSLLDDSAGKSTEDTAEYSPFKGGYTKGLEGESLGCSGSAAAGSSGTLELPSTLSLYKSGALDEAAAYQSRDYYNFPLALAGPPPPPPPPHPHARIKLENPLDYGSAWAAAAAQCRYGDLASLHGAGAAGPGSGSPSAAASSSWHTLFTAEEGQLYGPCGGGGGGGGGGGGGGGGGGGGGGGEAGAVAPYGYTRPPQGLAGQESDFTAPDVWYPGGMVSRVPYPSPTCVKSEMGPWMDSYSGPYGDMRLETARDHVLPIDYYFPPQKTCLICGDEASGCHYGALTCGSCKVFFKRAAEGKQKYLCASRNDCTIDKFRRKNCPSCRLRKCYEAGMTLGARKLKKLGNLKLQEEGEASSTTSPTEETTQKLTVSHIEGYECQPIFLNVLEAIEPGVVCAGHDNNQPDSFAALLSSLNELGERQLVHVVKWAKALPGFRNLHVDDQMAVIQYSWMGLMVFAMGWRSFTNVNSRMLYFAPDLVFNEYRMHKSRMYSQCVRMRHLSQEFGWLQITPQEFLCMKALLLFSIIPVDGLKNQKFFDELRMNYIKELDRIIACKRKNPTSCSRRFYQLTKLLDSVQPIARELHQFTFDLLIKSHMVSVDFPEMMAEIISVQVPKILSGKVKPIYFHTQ

[6] = Tmax in mouse at 2 mg/kg, iv by HPLC-MS analysis; type: ADME, organism-based; conditions: in vivo
Outline: (§1)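 Mice dosed iv at 2 mg/kg, or ip or sc at 10 mg/kg. Plasma concentration–time profiles were obtained by sparse sampling with N = 3 per time-point. Parameters (Cmax, Tmax, AUClast, terminal t1/2, CL, Vz, bioavailability) were derived by noncompartmental analysis.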

[7] = Terminal half life in mouse at 2 mg/kg, iv by HPLC-MS analysis; type: ADME, organism-based; conditions: in vivo, read-out: beta t1/2 (converted); outline: as §1
[8] = Tmax in mouse at 10 mg/kg, sc by HPLC-MS analysis; type: ADME, organism-based; conditions: in vivo; outline: as §1
[9] = Cmax in mouse at 10 mg/kg, sc by HPLC-MS analysis; type: ADME, organism-based; set-up: dose 10 mg/kg, route subcutaneous; conditions: in vivo; outline: as §1
[10] = AUClast in mouse at 10 mg/kg, ip by HPLC-MS analysis; type: ADME, organism-based; set-up: dose 10 mg/kg, time 0 - last, route intraperitoneal; conditions: in vivo; outline: as §1
[11] = Bioavailability in mouse at 10 mg/kg, ip by HPLC-MS analysis; type: ADME, organism-based; conditions: in vivo; outline: as §1
[12] = Metabolic stability in mouse liver microsomes assessed as compound remaining at 1 uM measured after 30 mins in presence of NADPH by LC-MS/MS analysis; type: ADME; conditions: read-out: Stability
[13] = AUClast in mouse at 10 mg/kg, sc by HPLC-MS analysis; type: ADME, organism-based; set-up: dose 10 mg/kg, time 0 - last, route subcutaneous; conditions: in vivo; outline: as §1
[14] = Tmax in mouse at 10 mg/kg, ip by HPLC-MS analysis; type: ADME, organism-based; conditions: in vivo; outline: as §1
[15] = Metabolic stability in human liver microsomes assessed as compound remaining at 1 uM measured after 30 mins in presence of NADPH by LC-MS/MS analysis; type: ADME; conditions: read-out: Stability
[16] = tested on: UGT; experiment: Metabolic stability in human liver microsomes assessed as UGT-mediated glucuronidation of compound by measuring parent compound remaining at 5 uM after 30 mins in presence of UDPGA by LC-MS/MS analysis; type: ADME; conditions: read-out: Stability
[17] = Apparent volume of distribution in mouse at 2 mg/kg, iv by HPLC-MS analysis; type: ADME, organism-based; conditions: in vivo, read-out: Vz; outline: as §1
[18] = Cmax in mouse at 10 mg/kg, ip by HPLC-MS analysis; type: ADME, organism-based; set-up: dose 10 mg/kg, route intraperitoneal; conditions: in vivo; outline: as §1
[19] = Clearance in mouse at 2 mg/kg, iv by HPLC-MS analysis; type: ADME, organism-based; conditions: in vivo; outline: as §1
[20] = Cmax in mouse at 2 mg/kg, iv by HPLC-MS analysis; type: ADME, organism-based; set-up: dose 2 mg/kg, route intravenous; conditions: in vivo; outline: as §1
[21] = tested on: UGT; experiment: Metabolic stability in mouse liver microsomes assessed as UGT-mediated glucuronidation of compound by measuring parent compound remaining at 5 uM after 30 mins in presence of UDPGA by LC-MS/MS analysis; type: ADME; conditions: read-out: Stability
[22] = Terminal half life in mouse at 10 mg/kg, sc by HPLC-MS analysis; type: ADME, organism-based; conditions: in vivo, read-out: beta t1/2 (converted); outline: as §1
[23] = Terminal half life in mouse at 10 mg/kg, ip by HPLC-MS analysis; type: ADME, organism-based; conditions: in vivo, read-out: beta t1/2 (converted); outline: as §1
[24] = AUClast in mouse at 2 mg/kg, iv by HPLC-MS analysis; type: ADME, organism-based; set-up: dose 2 mg/kg, route intravenous, time 0 - last; conditions: in vivo; outline: as §1
[25] = Bioavailability in mouse at 10 mg/kg, sc by HPLC-MS analysis; type: ADME, organism-based; conditions: in vivo; outline: as §1

Histone deacetylase 3, sequence (O15379 whole entry): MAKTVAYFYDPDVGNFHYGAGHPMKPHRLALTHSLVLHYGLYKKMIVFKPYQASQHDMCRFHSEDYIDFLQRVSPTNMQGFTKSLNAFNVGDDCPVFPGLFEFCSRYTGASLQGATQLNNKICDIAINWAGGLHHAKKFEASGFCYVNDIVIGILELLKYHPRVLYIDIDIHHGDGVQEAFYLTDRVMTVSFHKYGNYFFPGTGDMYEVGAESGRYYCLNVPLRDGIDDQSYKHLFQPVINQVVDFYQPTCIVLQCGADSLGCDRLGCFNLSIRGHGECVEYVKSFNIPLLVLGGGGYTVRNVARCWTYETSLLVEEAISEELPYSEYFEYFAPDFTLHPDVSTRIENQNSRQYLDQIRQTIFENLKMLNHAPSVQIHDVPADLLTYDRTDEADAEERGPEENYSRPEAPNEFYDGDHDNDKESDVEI
Histone deacetylase 1, sequence (Q13547 whole entry): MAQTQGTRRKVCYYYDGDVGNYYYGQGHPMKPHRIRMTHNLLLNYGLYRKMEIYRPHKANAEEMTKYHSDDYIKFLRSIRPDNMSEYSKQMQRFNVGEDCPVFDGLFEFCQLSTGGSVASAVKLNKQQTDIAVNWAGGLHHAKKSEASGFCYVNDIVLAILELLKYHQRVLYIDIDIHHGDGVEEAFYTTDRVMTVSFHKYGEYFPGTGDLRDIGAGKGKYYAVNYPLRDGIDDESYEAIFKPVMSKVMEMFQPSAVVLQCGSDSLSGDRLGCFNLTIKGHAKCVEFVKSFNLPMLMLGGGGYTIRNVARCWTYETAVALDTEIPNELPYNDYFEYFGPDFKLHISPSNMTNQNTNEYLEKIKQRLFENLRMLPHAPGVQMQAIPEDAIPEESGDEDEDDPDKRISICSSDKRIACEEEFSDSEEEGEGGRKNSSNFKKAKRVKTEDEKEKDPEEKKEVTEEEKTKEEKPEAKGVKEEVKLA
Histone deacetylase 2, sequence (Q92769 whole entry): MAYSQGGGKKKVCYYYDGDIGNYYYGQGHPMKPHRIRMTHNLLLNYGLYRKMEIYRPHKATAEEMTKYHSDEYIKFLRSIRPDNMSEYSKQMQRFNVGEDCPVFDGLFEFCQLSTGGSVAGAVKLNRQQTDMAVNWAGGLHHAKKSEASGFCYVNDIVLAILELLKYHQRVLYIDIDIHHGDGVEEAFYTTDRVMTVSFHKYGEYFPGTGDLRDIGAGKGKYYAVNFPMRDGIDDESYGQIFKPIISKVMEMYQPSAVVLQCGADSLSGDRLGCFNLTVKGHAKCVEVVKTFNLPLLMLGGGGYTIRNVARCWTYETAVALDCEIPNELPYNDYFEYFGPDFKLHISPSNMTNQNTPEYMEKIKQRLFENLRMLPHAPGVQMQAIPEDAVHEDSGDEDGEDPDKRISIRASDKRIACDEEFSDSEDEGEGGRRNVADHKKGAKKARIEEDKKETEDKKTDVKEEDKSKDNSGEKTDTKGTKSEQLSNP

| IC50 [1] [µM] | IC50 [2] [µM] | IC50 [3] [µM] | IC50 [4] [µM] | IC50 [5] [µM] | Structure (SMILES) | other results |
| --- | --- | --- | --- | --- | --- | --- |
| > 100 | > 100 | > 100 | > 100 | 0.25 | CC1(C)C(=O)N(c2ccc(C#N)c(C(F)(F)F)c2)C(=S)N1c1ccc(C(=O)NCCCCCCn2cccc(O)c2=O)c(F)c1 |  |
| > 10 | > 10 | 3.33 | > 10 | < 0.03 | CC1(C)C(=O)N(c2ccc(C#N)c(C(F)(F)F)c2)C(=S)N1c1ccc(C(=O)NCCCCCCn2cccc(O)c2=S)c(F)c1 |  |
| > 10 | > 10 | > 10 | > 10 | 0.068 | CC1(C)C(=O)N(c2ccc(C#N)c(C(F)(F)F)c2)C(=S)N1c1ccc(C(=O)NCCCCCCc2ccc(C(=O)C(F)(F)F)s2)c(F)c1 |  |
| 0.28 | > 10 | 3.37 | > 10 | < 0.03 | CC1(C)C(=O)N(c2ccc(C#N)c(C(F)(F)F)c2)C(=S)N1c1ccc(C(=O)NCCCCCCC(=O)Nc2ccccc2N)c(F)c1 |  |

| Structure (SMILES) | IC50 [1] [µM] | IC50 [2] [µM] | IC50 [3] [µM] | IC50 [4] [µM] | IC50 [5] [µM] | other results |
| --- | --- | --- | --- | --- | --- | --- |
| CC1(C)C(=O)N(c2ccc(C#N)c(C(F)(F)F)c2)C(=S)N1c1ccc(C(=O)OCCCCCC(=O)NO)c(F)c1 | 2 | 0.002 | 1.1 | 3.15 | 0.043 |  |
| CC1(C)C(=O)N(c2ccc(C#N)c(C(F)(F)F)c2)C(=S)N1c1ccc(/C=C/C(=O)Nc2ccccc2N)c(F)c1 | 20.2 | 60 | > 100 | > 100 | 0.23 |  |
| CC1(C)C(=O)N(c2ccc(C#N)c(C(F)(F)F)c2)C(=S)N1c1ccc(C(=O)NCCCCCC(=O)NO)c(F)c1 | 1.83 | 0.036 | 2.25 | 2.89 | < 0.03 | Tmax [6]: 4.98 min; half-life [7]: 25.6 min; Tmax [8]: 30 min; Cmax [9]: 269 nM; AUC(0-t) [10]: 0.846 µM·h; bioavailability [11]: 82.1%; remaining at 0.5 h, 1 µM [12]: 21.9%; AUC(0-t) [13]: 1.03 µM·h; Tmax [14]: 60 min; remaining at 0.5 h, 1 µM [15]: 29.1%; remaining at 0.5 h, 5 µM [16]: 97.6%; Vd [17]: 10.3 L/kg; Cmax [18]: 419 nM; clearance [19]: 278 mL/min/kg; Cmax [20]: 706 nM; remaining at 0.5 h, 5 µM [21]: 46.1%; half-life [22]: 205 min; half-life [23]: 660 min; AUC(0-t) [24]: 0.206 µM·h; bioavailability [25]: 100% |

Reference: ChEMBL document CHEMBL3862016 (Bioorg Med Chem Lett, 2016)
